Bioassay records as filed in PubChem BioAssay.
CHOP inhibitor: inhibitors of CHOP promoter induction, primary screen, cell-based, unfolded protein response, luciferase reporter; CHO-K1 CHOP-promoter luciferase, tunicamycin-induced, 15-18 h; inhibition, % at 10 µM; 220,000 compounds, 3.8% hits; AID 2732, 2010;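 active means compounds that reduced the stress-induced luciferase reporter signal by more than about 70% of percent inhibition, limit read from the data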;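 further: 0% = tunicamycin plus vehicle and 100% = wells without tunicamycin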
XBP1 UPR activ: activators of adaptive XBP1 UPR arm, primary screen, cell-based, CHO-XBP1 luciferase reporter, luminescence, uHTS; IRE1-XBP1 UPR activation; percent of tunicamycin response, DMSO as zero; activation, % at 20 µM; 330,000 compounds, 0.33% hits; AID 463104, 2010;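 active means versus positive control, 20 µM dose yields 30% or more activation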;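 further: 100% = tunicamycin at 10 µg/mL and 0% = DMSO only wells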
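incubation = overnight seeding at 37 °C, 6 h compound treatment at 37 °C | assay system = CHO-XBP1 cells stably carrying IRE1-XBP1-driven luciferase reporter | input = 1000 cells per well | detection = luciferase luminescence | dosing = single point, 20 µM final compound, 1% DMSO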
CHOP UPR activ: activators of apoptotic CHOP UPR arm, primary screen, cell-based, CHO-CHOP luciferase reporter, luminescence, uHTS. activation, % at 10 µM. 330,000 compounds, 0.34% hits. UPR activation; percent of tunicamycin response over DMSO baseline;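 active means at 10 µM dose, activation of 40% or more, normalized to positive control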;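 further: 100% = tunicamycin at 10 µg/mL and 0% = DMSO alone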
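Assay system: CHO cells with stable CHOP pathway luciferase reporter; Buffer or medium: F12 plus 10% serum; Times: 16-18 h cell attachment, then 6 h compound exposure, 37 °C; Signal: luciferase luminescence; Read-out basis: percent activation relative to tunicamycin control; Control set: tunicamycin high control, DMSO low control.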
pCIP destab: p/CIP-EGFP fusion destabilizers, primary screen, fluorescence, F442A cells; Q05BA5; 16 h; decrease of EGFP signal, % at 10 µM; 290,000 compounds, 0.01% hits; AID 1984, 2009;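 active means EGFP signal decrease of at least 30% at 10 µM or well 3 SD below plate mean, unless failing retest; inactive means the rest, including hits failing retest or dose response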
B2AR ag: beta2AR agonists driving receptor internalization, primary screen, cell-based, FAP fluorogen, flow cytometry; 340,000 compounds, 0.43% hits; response, % (concentration not given with the values); Beta-2 adrenergic receptor (Homo sapiens), P07550; Am2.2-beta2AR cells;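 active means response above a set limit, near 3 SD of response in nonfluorescent compounds, cut at about 42% in these data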
Target sequence (P07550 whole entry, looked up): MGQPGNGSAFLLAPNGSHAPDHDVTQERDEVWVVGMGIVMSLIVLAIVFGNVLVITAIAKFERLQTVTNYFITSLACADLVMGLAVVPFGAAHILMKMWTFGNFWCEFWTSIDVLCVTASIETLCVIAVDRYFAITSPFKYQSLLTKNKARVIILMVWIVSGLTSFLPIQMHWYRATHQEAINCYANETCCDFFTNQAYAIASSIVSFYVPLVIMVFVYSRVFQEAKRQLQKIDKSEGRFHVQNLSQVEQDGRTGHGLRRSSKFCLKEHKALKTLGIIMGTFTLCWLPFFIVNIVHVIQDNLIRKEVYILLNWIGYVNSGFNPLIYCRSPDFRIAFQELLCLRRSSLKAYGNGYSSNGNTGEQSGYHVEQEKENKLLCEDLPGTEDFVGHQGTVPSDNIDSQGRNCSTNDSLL
Dynein cargo inh: inhibitors of GR-EGFP nuclear translocation, primary screen, dynein cargo transport inhibitor project, imaging, high-content, 3617.4 mouse cells | test concentration mostly 20 µM; stimulated with dexamethasone, 1 µM; hits give low values | z-score, hits read low | 220,000 compounds, 0.47% hits | AID 1381, 2008;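 active means plate z-score of nuclear minus cytoplasmic receptor signal below a set negative limit, without overly bright fluorescence or cell loss, cut at about -3.5 in these data, passing the limit was not always enough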;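 further: z-score of nuclear minus cytoplasmic ring GR-EGFP intensity difference per well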
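Medium: Induction medium lacking tetracycline, stripped serum | Probe or stimulus: 1.0 µM final dexamethasone stimulus | Schedule: 48 h induction, then 1 h compound, then 30 min agonist, 37 °C | Signal: Automated 10x imaging of fixed Hoechst-stained cells | Evaluation: Per-cell GR-EGFP intensity, nucleus versus surrounding cytoplasmic ring, well-averaged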
CHOP UPR conf: activators of apoptotic CHOP UPR arm, confirmation, cell-based, CHO-CHOP luciferase reporter, single concentration | CHO-CHOP cells, CHOP-luciferase reporter luminescence; percent of tunicamycin response, DMSO as zero | 1,000 compounds, 64% hits | activation, % at 10 µM | shares compounds with CHOP UPR activ; in the data active means activation above about 33%;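 further: 0% = DMSO wells and 100% = tunicamycin 10 µg/mL wells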
* = called active by the depositor. This excerpt belongs to a sample that is enriched for hits.

O=C1C=C(Nc2ccc(F)cc2)c2ccccc2C1=O was read as XBP1 UPR activ 2, CHOP UPR activ 62*, B2AR ag 16 and CHOP UPR conf 9.
`O=C(N/N=C/c1ccncc1)c1cc2ccccc2cc1O` gave XBP1 UPR activ 3, CHOP UPR activ 5, pCIP destab -1 and B2AR ag 8.
`CCOC(=O)CSc1nc(N)c(C#N)c(-c2ccc(OCC)cc2)c1C#N` gave CHOP inhibitor 13, XBP1 UPR activ 0, CHOP UPR activ -1, pCIP destab 2, B2AR ag 8 and Dynein cargo inh 0.49.
Cc1ccc(NC(=O)c2ccc(Cl)c(N3C(=O)C=CC3=O)c2)cc1 was read as CHOP inhibitor 43, XBP1 UPR activ -4, CHOP UPR activ 88*, pCIP destab -1, B2AR ag 25, Dynein cargo inh -3.4 and CHOP UPR conf 3.
For c1ccc(CCNc2nc(-c3ccccn3)nc3ccccc23)cc1 the results were CHOP inhibitor 81*, XBP1 UPR activ 14, CHOP UPR activ 44*, pCIP destab -7, B2AR ag 1, Dynein cargo inh 0.11 and CHOP UPR conf 30.
For CCOC(=O)N1CCN(Cc2nc(N)nc(Nc3ccc(OC)cc3)n2)CC1 the results were CHOP inhibitor 5, XBP1 UPR activ -1, CHOP UPR activ -1, pCIP destab -5, B2AR ag 11 and Dynein cargo inh 2.5.
For COc1ccccc1NC(=O)c1cnc(SCC(=O)NCC2CCCO2)n(C)c1=O (stereo unspecified) the results were XBP1 UPR activ -2, CHOP UPR activ 57*, B2AR ag 5 and CHOP UPR conf 34*.
`Cc1cccnc1Nc1nc(-c2ccccn2)cs1` gave CHOP inhibitor -79, XBP1 UPR activ 11, CHOP UPR activ 451*, pCIP destab -10, B2AR ag 13, Dynein cargo inh -1.3 and CHOP UPR conf 471*.
Screening C/C(=N\NC(=O)c1ccccc1OCc1ccc(F)cc1)c1ccccn1 returned XBP1 UPR activ 18, CHOP UPR activ 109*, B2AR ag 36 and CHOP UPR conf 99*.
COc1cc2nc(=S)n3[nH]c(CCn4nc(C)cc4C)nc3c2cc1OC was read as CHOP inhibitor -133, XBP1 UPR activ 16, CHOP UPR activ 132*, pCIP destab -8, B2AR ag -16, Dynein cargo inh -0.32 and CHOP UPR conf 98*.
For CCN(c1ccccc1)S(=O)(=O)c1ccc(C(=O)NCc2ccco2)cc1 the results were XBP1 UPR activ -4, CHOP UPR activ 0 and B2AR ag -2.
`Cc1ccc(OCC(=O)Nc2cccc(S(=O)(=O)N3CCOCC3)c2)c([N+](=O)[O-])n1` gave CHOP inhibitor -20, XBP1 UPR activ -1, CHOP UPR activ 0, pCIP destab -11, B2AR ag -9 and Dynein cargo inh 0.23.
`COc1ccc(/C=N/Nc2cc(C)nc(-n3nc(C)cc3C)n2)c(OC)c1` gave CHOP inhibitor 65, XBP1 UPR activ 10, CHOP UPR activ 142*, pCIP destab -2, B2AR ag 14, Dynein cargo inh -0.21 and CHOP UPR conf 88*.
Screening CC(C)=CCC/C(C)=C/CC/C(C)=C/CSc1ccccc1C(=O)O returned CHOP inhibitor 1.
For CCOc1ccc(NC(=O)NCCCn2c(C)nc3cc(C)c(C)cc32)cc1 the results were CHOP inhibitor 10, XBP1 UPR activ -1, CHOP UPR activ 3, pCIP destab -15, B2AR ag 1 and Dynein cargo inh 1.6.
Cc1occc1C(=O)/C(C#N)=C/c1ccc(O)c(Br)c1 was read as XBP1 UPR activ 0, CHOP UPR activ 1, pCIP destab 0 and B2AR ag 12.
For Cc1ccc2c(c1)C(=O)C(=O)N2c1ccc(Cl)cc1 the results were XBP1 UPR activ -2, CHOP UPR activ 0 and B2AR ag 2.
Screening Oc1ccc(CN2CCc3ccccc3C2)c2cccnc12 returned CHOP inhibitor 56, XBP1 UPR activ 12, CHOP UPR activ 104*, pCIP destab 4, B2AR ag 7, Dynein cargo inh -0.72 and CHOP UPR conf 102*.
Screening O=C(NN=Cc1ccc(OC(F)F)cc1)c1ccc(NS(=O)(=O)c2cccs2)cc1 returned XBP1 UPR activ 4, CHOP UPR activ 10 and B2AR ag 10.
`CCOC(=O)N1CCN(Cc2ccc(O)c3ncccc23)CC1` gave CHOP inhibitor 7, XBP1 UPR activ 25, CHOP UPR activ 62*, pCIP destab 9, Dynein cargo inh -0.42 and CHOP UPR conf 78*.
COc1ccc(-c2cc(C(F)F)n3ncc(C(=O)n4ccnc4C)c3n2)cc1 was read as CHOP inhibitor -324, XBP1 UPR activ -4, CHOP UPR activ 131*, pCIP destab -12, B2AR ag 48*, Dynein cargo inh 0.022 and CHOP UPR conf 135*.
c1ccc(CN2CCN(c3nc(-c4ccccn4)nc4ccccc34)CC2)cc1 was read as CHOP inhibitor -24, XBP1 UPR activ 13, CHOP UPR activ 82*, pCIP destab 2, B2AR ag -4, Dynein cargo inh -0.088 and CHOP UPR conf 4.
`Cc1ccc(S(=O)(=O)N2CCC(C(=O)O)CC2)cc1` gave CHOP inhibitor 1, XBP1 UPR activ 0, CHOP UPR activ 0, pCIP destab 5, B2AR ag 2 and Dynein cargo inh -0.0095.
For Cc1cc(C)c2c(N)c(C(=O)c3ccc(Cl)cc3)sc2n1 the results were CHOP inhibitor -8, XBP1 UPR activ 3, CHOP UPR activ 1, pCIP destab -9, B2AR ag 0 and Dynein cargo inh -0.39.
Screening CCn1c(C)cc(O)cc1=O returned CHOP inhibitor 17, XBP1 UPR activ 1, CHOP UPR activ 0, pCIP destab 7, B2AR ag -1 and Dynein cargo inh 0.52.
